Assay results: ChEMBL document CHEMBL4715736, “Identification of anticancer agents based on the thieno[2,3-b]pyridine and 1H-pyrazole molecular scaffolds” (2016)

Legend:
Type in all cases: functional
NCI/ADR-RES = test: Growth inhibition of human NCI/ADR-RES cells incubated for 48 hrs by sulforhodamine B assay; settings: for CC50: read-out: LC50 (the source's name)
Method in brief: (§1)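 NCI60 panel at the NCI Developmental Therapeutics Program. Only compounds active in the 10 µM screen went to dose-response testing. GI50, the concentration giving 50% of maximal inhibition of proliferation, and TGI, the concentration giving total growth inhibition, were derived from the dose-response curves.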

NCI-H522 = test: Growth inhibition of human NCI-H522 cells incubated for 48 hrs by sulforhodamine B assay; method in brief: as §1
NCI-H460 [1] = test: Growth inhibition of human NCI-H460 cells assessed as cell growth at 1 uM incubated for 48 hrs by sulforhodamine B assay relative to control; settings: read-out: Activity
HCC 2998 [2] = test: Growth inhibition of human HCC 2998 cells assessed as cell growth at 0.01 uM incubated for 48 hrs by sulforhodamine B assay relative to control; settings: read-out: Activity
Method in brief: (§2)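 NCI Developmental Therapeutics Program NCI60 panel. Compounds that were active in the 10 µM one-dose screen went on to dose–response testing. Growth at each concentration is expressed relative to untreated control (100%). GI50 (concentration giving 50% of maximal inhibition of proliferation) and TGI (concentration giving total growth inhibition) were derived from the curves.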

SF-268 = test: Growth inhibition of human SF-268 cells assessed as cell growth at 0.1 uM incubated for 48 hrs by sulforhodamine B assay relative to control; settings: read-out: Activity
HT-29 [3] = test: Growth inhibition of human HT-29 cells assessed as cell growth at 1 uM incubated for 48 hrs by sulforhodamine B assay relative to control; settings: read-out: Activity
ACHN = test: Growth inhibition of human ACHN cells assessed as cell growth at 100 uM incubated for 48 hrs by sulforhodamine B assay relative to control; settings: read-out: Activity
SK-MEL-2 = test: Growth inhibition of human SK-MEL-2 cells assessed as cell growth at 1 uM incubated for 48 hrs by sulforhodamine B assay relative to control; settings: read-out: Activity
SNB-19 = test: Growth inhibition of human SNB-19 cells assessed as cell growth at 1 uM incubated for 48 hrs by sulforhodamine B assay relative to control; settings: read-out: Activity
NCI-H23 [4] = test: Growth inhibition of human NCI-H23 cells assessed as cell growth at 0.01 uM incubated for 48 hrs by sulforhodamine B assay relative to control; settings: read-out: Activity
UO-31 [5] = test: Growth inhibition of human UO-31 cells assessed as cell growth at 0.1 uM incubated for 48 hrs by sulforhodamine B assay relative to control; settings: read-out: Activity
M14 = test: Growth inhibition of human M14 cells assessed as cell growth at 100 uM incubated for 48 hrs by sulforhodamine B assay relative to control; settings: read-out: Activity
MDA-MB-468 = test: Growth inhibition of human MDA-MB-468 cells assessed as cell growth at 0.01 uM incubated for 48 hrs by sulforhodamine B assay relative to control; settings: read-out: Activity
SR = test: Growth inhibition of human SR cells assessed as cell growth at 0.01 uM incubated for 48 hrs by sulforhodamine B assay relative to control; settings: read-out: Activity
NCI-H460 [6] = test: Growth inhibition of human NCI-H460 cells assessed as cell growth at 0.01 uM incubated for 48 hrs by sulforhodamine B assay relative to control; settings: read-out: Activity
NCI-H226 [7] = test: Growth inhibition of human NCI-H226 cells assessed as cell growth at 100 uM incubated for 48 hrs by sulforhodamine B assay relative to control; settings: read-out: Activity
NCI-H23 [8] = test: Growth inhibition of human NCI-H23 cells assessed as cell growth at 0.1 uM incubated for 48 hrs by sulforhodamine B assay relative to control; settings: read-out: Activity
SW-620 = test: Growth inhibition of human SW-620 cells assessed as cell growth at 0.1 uM incubated for 48 hrs by sulforhodamine B assay relative to control; settings: read-out: Activity
BT-549 = test: Growth inhibition of human BT-549 cells assessed as cell growth at 0.1 uM incubated for 48 hrs by sulforhodamine B assay relative to control; settings: read-out: Activity
HT-29 [9] = test: Growth inhibition of human HT-29 cells incubated for 48 hrs by sulforhodamine B assay; method in brief: as §1
HCC 2998 [10] = test: Growth inhibition of human HCC 2998 cells assessed as cell growth at 0.1 uM incubated for 48 hrs by sulforhodamine B assay relative to control; settings: read-out: Activity; method in brief: as §2
SNB-75 = test: Growth inhibition of human SNB-75 cells assessed as cell growth at 100 uM incubated for 48 hrs by sulforhodamine B assay relative to control; settings: read-out: Activity
OVCAR-5 = test: Growth inhibition of human OVCAR-5 cells assessed as cell growth at 0.01 uM incubated for 48 hrs by sulforhodamine B assay relative to control; settings: read-out: Activity
NCI-H226 [11] = test: Growth inhibition of human NCI-H226 cells assessed as cell growth at 1 uM incubated for 48 hrs by sulforhodamine B assay relative to control; settings: read-out: Activity
A498 = test: Growth inhibition of human A498 cells incubated for 48 hrs by sulforhodamine B assay; settings: for CC50: read-out: LC50 (the source's name); method in brief: as §2
K562 = test: Growth inhibition of human K562 cells assessed as cell growth at 100 uM incubated for 48 hrs by sulforhodamine B assay relative to control; settings: read-out: Activity
SK-MEL-28 = test: Growth inhibition of human SK-MEL-28 cells assessed as cell growth at 100 uM incubated for 48 hrs by sulforhodamine B assay relative to control; settings: read-out: Activity
MOLT-4 = test: Growth inhibition of human MOLT-4 cells incubated for 48 hrs by sulforhodamine B assay; settings: for CC50: read-out: LC50 (the source's name); method in brief: as §1
UO-31 [12] = test: Growth inhibition of human UO-31 cells assessed as cell growth at 100 uM incubated for 48 hrs by sulforhodamine B assay relative to control; settings: read-out: Activity
MDA-MB-435 = test: Growth inhibition of human MDA-MB-435 cells incubated for 48 hrs by sulforhodamine B assay; settings: for CC50: read-out: LC50 (the source's name); method in brief: as §1
SF-295 [13] = test: Growth inhibition of human SF-295 cells assessed as cell growth at 0.1 uM incubated for 48 hrs by sulforhodamine B assay relative to control; settings: read-out: Activity
OVCAR-3 = test: Growth inhibition of human OVCAR-3 cells assessed as cell growth at 0.1 uM incubated for 48 hrs by sulforhodamine B assay relative to control; settings: read-out: Activity
HOP-92 = test: Growth inhibition of human HOP-92 cells incubated for 48 hrs by sulforhodamine B assay; method in brief: as §1
COLO 205 = test: Growth inhibition of human COLO 205 cells assessed as cell growth at 0.01 uM incubated for 48 hrs by sulforhodamine B assay relative to control; settings: read-out: Activity; method in brief: as §2
SF-295 [14] = test: Growth inhibition of human SF-295 cells assessed as cell growth at 100 uM incubated for 48 hrs by sulforhodamine B assay relative to control; settings: read-out: Activity
HCT-116 = test: Growth inhibition of human HCT-116 cells incubated for 48 hrs by sulforhodamine B assay; method in brief: as §1

Cc1cc(C)c(NC(=O)c2sc3nc4c(cc3c2N)CN(Cc2ccccc2)CC4)c(C)c1
GI50 (NCI/ADR-RES): 1.64 µM
TGI (NCI/ADR-RES): 6.24 µM
CC50 (NCI/ADR-RES): > 100 µM
GI50 (NCI-H522): 1.6 µM
LC50 (NCI-H522): > 100 µM
TGI (NCI-H522): 6.83 µM
growth at 1 µM (NCI-H460 [1]): 96%
growth at 0.01 µM (HCC 2998 [2]): 105%
growth at 0.1 µM (SF-268): 100%
growth at 1 µM (HT-29 [3]): 90%
growth at 100 µM (ACHN): 6%
growth at 1 µM (SK-MEL-2): 96%
growth at 1 µM (SNB-19): 87%
growth at 0.01 µM (NCI-H23 [4]): 102%
growth at 0.1 µM (UO-31 [5]): 88%
growth at 100 µM (M14): -18%
growth at 0.01 µM (MDA-MB-468): 99%
growth at 0.01 µM (SR): 100%
growth at 0.01 µM (NCI-H460 [6]): 99%
growth at 100 µM (NCI-H226 [7]): 20%
growth at 0.1 µM (NCI-H23 [8]): 103%
growth at 0.1 µM (SW-620): 98%
growth at 0.1 µM (BT-549): 91%
GI50 (HT-29 [9]): 2.88 µM
LC50 (HT-29 [9]): > 100 µM
TGI (HT-29 [9]): 13.2 µM
growth at 0.1 µM (HCC 2998 [10]): 98%
growth at 100 µM (SNB-75): -9%
growth at 0.01 µM (OVCAR-5): 90%
growth at 1 µM (NCI-H226 [11]): 78%
GI50 (A498): 1.31 µM
TGI (A498): 7.71 µM
CC50 (A498): > 100 µM
growth at 100 µM (K562): 13%
growth at 100 µM (SK-MEL-28): -30%
GI50 (MOLT-4): 4.15 µM
TGI (MOLT-4): > 100 µM
CC50 (MOLT-4): > 100 µM
growth at 100 µM (UO-31 [12]): -1%
GI50 (MDA-MB-435): 0.399 µM
TGI (MDA-MB-435): 4.38 µM
CC50 (MDA-MB-435): 68.9 µM
growth at 0.1 µM (SF-295 [13]): 92%
growth at 0.1 µM (OVCAR-3): 105%
GI50 (HOP-92): 0.877 µM
LC50 (concentration killing 50% of the starting cells) (HOP-92): > 100 µM
TGI (HOP-92): 42.6 µM
growth at 0.01 µM (COLO 205): 94%
growth at 100 µM (SF-295 [14]): -2%
GI50 (HCT-116): 2.89 µM
LC50 (concentration killing 50% of cells) (HCT-116): 67.2 µM
TGI (HCT-116): 16 µM

Cc1cccc(NC(=O)c2sc3nc4c(cc3c2N)C(=O)CCC4)c1
GI50 (NCI/ADR-RES): 0.23 µM
TGI (NCI/ADR-RES): ≥ 100 µM
CC50 (NCI/ADR-RES): > 100 µM
GI50 (NCI-H522): 0.107 µM
LC50 (NCI-H522): > 100 µM
TGI (NCI-H522): 621 µM
growth at 1 µM (NCI-H460 [1]): 8%
growth at 0.01 µM (HCC 2998 [2]): 97%
growth at 0.1 µM (SF-268): 93%
growth at 1 µM (HT-29 [3]): 2%
growth at 100 µM (ACHN): -21%
growth at 1 µM (SK-MEL-2): 17%
growth at 1 µM (SNB-19): 33%
growth at 0.01 µM (NCI-H23 [4]): 99%
growth at 0.1 µM (UO-31 [5]): 81%
growth at 100 µM (M14): -48%
growth at 0.01 µM (MDA-MB-468): 93%
growth at 0.01 µM (NCI-H460 [6]): 104%
growth at 100 µM (NCI-H226 [7]): -15%
growth at 0.1 µM (NCI-H23 [8]): 82%
growth at 0.1 µM (SW-620): 60%
growth at 0.1 µM (BT-549): 74%
GI50 (HT-29 [9]): 0.199 µM
LC50 (HT-29 [9]): ≥ 100 µM
TGI (HT-29 [9]): ≥ 100 µM
growth at 0.1 µM (HCC 2998 [10]): 80%
growth at 100 µM (SNB-75): 1%
growth at 0.01 µM (OVCAR-5): 96%
growth at 1 µM (NCI-H226 [11]): 57%
GI50 (A498): 0.139 µM
TGI (A498): 0.701 µM
CC50 (A498): > 100 µM
growth at 100 µM (K562): 17%
growth at 100 µM (SK-MEL-28): -15%
TGI (MOLT-4): > 100 µM
CC50 (MOLT-4): > 100 µM
growth at 100 µM (UO-31 [12]): -23%
GI50 (MDA-MB-435): 0.0297 µM
TGI (MDA-MB-435): 0.115 µM
CC50 (MDA-MB-435): 0.681 µM
growth at 0.1 µM (SF-295 [13]): 60%
growth at 0.1 µM (OVCAR-3): 81%
GI50 (HOP-92): 1 µM
LC50 (concentration killing 50% of the starting cells) (HOP-92): > 100 µM
TGI (HOP-92): ≥ 100 µM
growth at 0.01 µM (COLO 205): 92%
growth at 100 µM (SF-295 [14]): 7%
GI50 (HCT-116): 0.28 µM
LC50 (concentration killing 50% of cells) (HCT-116): > 100 µM
TGI (HCT-116): > 100 µM
